Results taken from ChEMBL document CHEMBL3576783, “Synthesis and evaluation of 1,2,4-triazolo[1,5-a]pyrimidines as antibacterial agents against Enterococcus faecium” (J Med Chem, 2015).
Values after ≈ are worked out from the molar mass of the structure shown.

Legend:
[1] = tested on: Enterococcus faecium; test: microbe, parasite or virus in culture; details: NCTC 7171
[2] = tested on: Enterococcus faecium; test: Antibacterial activity against vancomycin-susceptible Enterococcus faecium 119-39A assessed as bacterial growth inhibition after 16-20 hrs by broth microdilution method; type: functional
How it was run: (§1)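 CLSI broth microdilution in cation-adjusted Mueller Hinton II broth, triplicate. Cultures grown to OD600 about 0.60-0.80, diluted 100-fold; final inoculum 5×10^5 CFU/mL. Compounds from 5 mg/mL DMSO stock diluted in medium, final 2% (v/v) DMSO plus 0.25% (v/v) glacial acetic acid. Incubated 35 °C, 16-20 h, then MIC read.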

[3] = tested on: Liver; test: Half life in human liver S9 at 10 uM after 60 mins by UPLC analysis; type: ADME, subcellular, Liver S9 fraction; details: s9, 1 h
How it was run: (§2)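 Pooled human liver S9 (1 mg/mL) with 1 mM NADPH and 10 μM compound in sodium phosphate buffer (0.20 M phosphate, 0.15 M NaCl, pH 7.4), 37 °C for 60 min. Six time points quenched in acetonitrile with internal standard, analysed by UPLC-MRM. Half-life taken from first-order rate constant; CLint scaled with 45 mg protein/g liver and 20 g liver/kg. Run in duplicate.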

[4] = Apparent intrinsic clearance in human liver S9 at 10 uM after 60 mins by UPLC analysis; type: ADME, subcellular, Liver S9 fraction; details: read-out: CLH(app)
How it was run: as §2

[5] = tested on: Enterococcus faecium; test: Antibacterial activity against copper, erythromycin, teracycline-resistant and vancomycin and teicoplanin-sensitive Enterococcus faecium ATCC BAA2127 assessed as bacterial growth inhibition after 16-20 hrs by broth microdilution method; type: functional
How it was run: as §1

[6] = Induction of hemolysis in RBC (unknown origin) at 64 ug/ml; details: erythrocytes
[7] = tested on: Enterococcus faecium; test: Antibacterial activity against vancomycin and teicoplanin-resistant Enterococcus faecium ATCC 700221 isolated from human faeces assessed as bacterial growth inhibition after 16-20 hrs by broth microdilution method; type: functional; details: ATCC 700221, Feces
How it was run: as §1, with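 “Broth” for “CLSI broth”, “broth, run to CLSI method,” for “broth,”, “Cells” for “Cultures”, “~0.60-0.80,” for “about 0.60-0.80,”, “stocks” for “stock”, “°C for” for “°C,”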

CCc1ccc(C2C(C(N)=O)=C(C)Nc3nc(SCc4ccccc4)nn32)cc1 (stereo not drawn) showed an MIC [1] of 8 µg/mL (≈ 19.7 µM).

Work on CC1=C(C(N)=O)C(c2ccccc2C(F)(F)F)n2nc(SCc3ccccc3)nc2N1 (stereo not drawn) yielded an MIC [1] of over 128 µg/mL.

Work on CC1=C(C(N)=O)C(c2ccsc2)n2nc(SCc3ccccc3)nc2N1 (stereo not drawn) yielded an MIC [1] of over 128 µg/mL.

CC1=C(C(N)=O)C(c2ccc(C(F)(F)F)cc2)n2nc(SCc3ccccc3)nc2N1 (stereo not drawn) gave an MIC [1] of 8 µg/mL (≈ 18 µM).

With CC1=C(C(N)=O)C(c2ccc[nH]2)n2nc(SCc3ccccc3)nc2N1 (stereo not drawn) the MIC [1] was over 128 µg/mL.

In the case of CCc1ccc(C2C(C(=O)Nc3ccccc3OC)=C(C)Nc3nc(SCc4ccccc4)nn32)cc1 (stereo not drawn), the MIC [1] is reported as over 128 µg/mL.

CN(C)c1ccc(C2C3=C(CCCC3=O)Nc3nc(SCc4ccccc4)nn32)cc1 (stereo not drawn) showed an MIC [1] of over 128 µg/mL.

With CC1=C(C(N)=O)C(c2ccc(N(C)C)cc2)n2nc(SCc3ccc(C(F)(F)F)cc3)nc2N1 (stereo not drawn) the MIC [1] was over 128 µg/mL.

Compound CCc1cccc(C2C(C(N)=O)=C(C)Nc3nc(SCc4ccccc4)nn32)c1 (stereo not drawn) has an MIC [1] of 16 µg/mL (≈ 39.5 µM).

CC1=C(C(=O)Nc2ccc(C)cc2C)C(c2ccc(C)cc2)n2nc(SCc3cccc(C)c3)nc2N1 (stereo not drawn) showed an MIC [1] of over 128 µg/mL.

In the case of CC1=C(C(N)=O)C(c2ccccc2)n2nc(SCc3ccccc3)nc2N1 (stereo not drawn), the MIC [1] is reported as over 128 µg/mL.

CC1=C(C(N)=O)C(c2ccc(N(C)C)cc2)n2nc(SCc3ccc([N+](=O)[O-])cc3)nc2N1 (stereo not drawn) showed an MIC [2] of 16 µg/mL (≈ 34.4 µM), a t1/2 [3] of over 1 h and a CLint scaled at 10 µM [4] of under 10.4 mL/min/kg. The MIC [5] was 32 µg/mL (≈ 68.7 µM), the Activity [6] was 23% and the MBC [1] was 16 µg/mL (≈ 34.4 µM). It also gave an MIC [1] of 4 µg/mL (≈ 8.59 µM) and an MIC [7] of 8 µg/mL (≈ 17.2 µM).

In the case of CC1=C(C(N)=O)C(c2cccc(C(F)(F)F)c2)n2nc(SCc3ccccc3)nc2N1 (stereo not drawn), the MIC [1] is reported as 16 µg/mL (≈ 35.9 µM).

In the case of CCOc1ccccc1C1C2=C(CCCC2=O)Nc2nc(SCc3ccc(C(=O)O)cc3)nn21 (stereo not drawn), the MIC [1] is reported as over 128 µg/mL.

For CC1=C(C(N)=O)C(c2ccc(C#N)cc2)n2nc(SCc3ccccc3)nc2N1 (stereo not drawn), the MIC [1] was 16 µg/mL (≈ 39.8 µM).

For CCOC(=O)CSc1nc2n(n1)C(c1ccc(N(C)C)cc1)C(C(N)=O)=C(C)N2 (stereo not drawn), the MIC [1] was over 128 µg/mL.

In the case of CC1=C(C(N)=O)C(c2cccc(OC(F)(F)F)c2)n2nc(SCc3ccccc3)nc2N1 (stereo not drawn), the MIC [1] is reported as 16 µg/mL (≈ 34.7 µM).

CC1=C(C(=O)Nc2ccccc2C)C(c2ccc(C)cc2)n2nc(SCc3cccc(C)c3)nc2N1 (stereo not drawn) gave an MIC [1] of over 128 µg/mL.

CSc1ccc(C2C(C(N)=O)=C(C)Nc3nc(SCc4ccccc4)nn32)cc1 (stereo not drawn) showed an MIC [1] of over 128 µg/mL.

Compound CC1=C(C(N)=O)C(c2ccc(C(=O)O)cc2)n2nc(SCCNC(=O)OCc3ccccc3)nc2N1 (stereo not drawn) has an MIC [1] of over 128 µg/mL.

For CCN(CC)c1ccc(C2C(C(N)=O)=C(C)Nc3nc(SCc4ccccc4)nn32)cc1 (stereo not drawn), the MIC [1] was 8 µg/mL (≈ 17.8 µM).

With CC1=C(C(N)=O)C(c2cccc(OC(C)C)c2)n2nc(SCc3ccccc3)nc2N1 (stereo not drawn) the MIC [1] was over 128 µg/mL.

CC1=C(C(N)=O)C(c2ccc(C(C)C)cc2)n2nc(SCCNC(=O)OCc3ccccc3)nc2N1 (stereo not drawn) gave an MIC [1] of over 128 µg/mL.

Work on CCOC(=O)C1=C(C)Nc2nc(SCc3ccc(C(=O)O)cc3)nn2C1c1cccs1 (stereo not drawn) yielded an MIC [1] of over 128 µg/mL.

With CC1=C(C(N)=O)C(c2ccc(N3CCCC3)cc2)n2nc(SCc3ccccc3)nc2N1 (stereo not drawn) the MIC [1] was 16 µg/mL (≈ 35.8 µM).

CC1=C(C(N)=O)C(c2cccs2)n2nc(SCc3ccccc3)nc2N1 (stereo not drawn) gave an MIC [1] of over 128 µg/mL.

CC1=C(C(N)=O)C(c2ccc(N)cc2)n2nc(SCc3ccccc3)nc2N1 (stereo not drawn) gave an MIC [1] of over 128 µg/mL.

CC1=C(C(N)=O)C(c2cccs2)n2ncnc2N1 (stereo not drawn) gave an MIC [1] of over 128 µg/mL.

Work on CCc1ccc(C2C(C(=O)Nc3ccccc3)=C(C)Nc3nc(SCc4cccc(OC)c4)nn32)cc1 (stereo not drawn) yielded an MIC [1] of over 128 µg/mL.

COc1ncccc1C1C(C(N)=O)=C(C)Nc2nc(SCc3ccccc3)nn21 (stereo not drawn) showed an MIC [1] of 128 µg/mL (≈ 313 µM).

Work on CC(=O)Nc1ccc(C2C(C(N)=O)=C(C)Nc3nc(SCc4ccccc4)nn32)cc1 (stereo not drawn) yielded an MIC [1] of 128 µg/mL (≈ 295 µM).

Compound CC1=C(C(N)=O)C(c2ccncc2)n2nc(SCc3ccccc3)nc2N1 (stereo not drawn) has an MIC [1] of over 128 µg/mL.

Compound CC1=C(C(N)=O)C(C2CCCCC2)n2nc(SCc3ccccc3)nc2N1 (stereo not drawn) has an MIC [1] of over 128 µg/mL.

COc1ccc(C2C(C(N)=O)=C(C)Nc3nc(SCc4ccccc4)nn32)cc1OC (stereo not drawn) showed an MIC [1] of over 128 µg/mL.

Work on COc1cc(C2C(C(=O)Nc3ccc(C)cc3C)=C(C)Nc3nc(SCc4ccccc4)nn32)ccc1O (stereo not drawn) yielded an MIC [1] of 16 µg/mL (≈ 30.3 µM).

Compound CCSc1ccc(C2C(C(N)=O)=C(C)Nc3nc(SCc4ccccc4)nn32)cc1 (stereo not drawn) has an MIC [2] of 8 µg/mL (≈ 18.3 µM), a t1/2 [3] of over 1 h and a CLint scaled at 10 µM [4] of under 10.4 mL/min/kg. It also gave an MIC [5] of 16 µg/mL (≈ 36.6 µM), an Activity [6] of 46% and an MIC [1] of 4 µg/mL (≈ 9.14 µM).

For CCOC(=O)C1=C(C)Nc2nc(SCc3ccccc3)nn2C1c1ccc(N(C)C)cc1 (stereo not drawn), the MIC [1] was over 128 µg/mL.

CC1=C(C(N)=O)C(c2ccc(OC(F)(F)F)cc2)n2nc(SCc3ccccc3)nc2N1 (stereo not drawn) gave an MIC [1] of 8 µg/mL (≈ 17.3 µM).

CC1=C(C(=O)Nc2ccc(C)cc2C)C(c2ccc(F)cc2)n2nc(SCc3cccc(C)c3)nc2N1 (stereo not drawn) showed an MIC [1] of over 128 µg/mL.

For CC1=C(C(N)=O)C(c2ccc(C)cc2)n2nc(SCc3ccccc3)nc2N1 (stereo not drawn), the MIC [1] was over 128 µg/mL.

COc1ccc(CSc2nc3n(n2)C(c2ccc(N(C)C)cc2)C(C(N)=O)=C(C)N3)cc1 (stereo not drawn) showed an MIC [1] of over 128 µg/mL.
